This is a sample that favours compounds with a hit; in the whole collection about 1.9% have one here.
M4 antag – CHRM4 antagonism in calcium assay; CHO-hM4 cells, ACh EC80, Fluo-8 calcium fluorescence; inhibition, % at 3 µM; 0.73% of 360,000 active; AID 624125;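 active means inhibition above its plate's cutoff, the mean inhibition of sample wells plus 3 SD, cut at about 27% in these data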;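 further: 0% = acetylcholine EC80 with DMSO and 100% = DMSO without agonist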
M5 antag – blocks acetylcholine activation of human M5 receptor | CHO-hM5 cells, Fluo-8 calcium fluorescence, ACh EC80 | inhibition, % at 3 µM | 0.59% of 360,000 active | P08912;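 active means inhibition above a per-plate cutoff, the mean of that plate's test compounds plus 3 SD, cut at about 27% in these data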;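 further: 0% = acetylcholine EC80 with DMSO and 100% = DMSO without agonist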
Target sequence (P08912 whole entry, looked up): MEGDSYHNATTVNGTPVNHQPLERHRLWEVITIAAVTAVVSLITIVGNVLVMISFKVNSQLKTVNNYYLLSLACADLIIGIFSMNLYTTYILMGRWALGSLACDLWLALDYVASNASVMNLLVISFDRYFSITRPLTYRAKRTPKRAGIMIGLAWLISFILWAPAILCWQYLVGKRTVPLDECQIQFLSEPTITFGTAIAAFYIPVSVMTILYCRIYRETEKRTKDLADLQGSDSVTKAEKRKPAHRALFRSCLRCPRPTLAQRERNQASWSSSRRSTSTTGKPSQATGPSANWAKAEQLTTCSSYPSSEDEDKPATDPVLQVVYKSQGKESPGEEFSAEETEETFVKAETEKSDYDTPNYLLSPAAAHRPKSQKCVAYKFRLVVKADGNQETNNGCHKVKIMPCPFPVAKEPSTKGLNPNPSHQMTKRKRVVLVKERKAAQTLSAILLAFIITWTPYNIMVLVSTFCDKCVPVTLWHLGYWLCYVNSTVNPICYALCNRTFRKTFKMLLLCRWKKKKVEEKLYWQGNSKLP
M5 ag – agonists of human muscarinic M5 receptor (CHRM5) | activation, % at 3 µM | P08912 | CHO-K1 hM5 cells, Fluo-8 calcium fluorescence; 0% DMSO wells, 100% maximal acetylcholine response | 0.19% of 360,000 active;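 active means activation above the run's mean over test compounds plus 3 SD, cut at about 23% in these data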;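 further: signal is peak over basal fluorescence ratio across the kinetic read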
CHRM4 agonist – CHRM4 agonism in calcium assay; P08173; CHO-K1 hM4/Gqi5, Fluo-8 calcium fluorescence; vehicle 0%, full acetylcholine response 100%; activation, % at 3 µM; 0.14% of 360,000 active;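 active means activation above the run mean over all test wells plus 3 SD, cut at about 32% in these data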;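 further: peak over basal fluorescence ratio per well then scaled between controls; 0% = DMSO wells and 100% = acetylcholine at EC100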
M4 PAM – positive allosteric modulators of human muscarinic M4 receptor. P08173. CHO-K1 hM4/Gqi5, Fluo-8 calcium fluorescence, ACh EC20; 0% = ACh EC20, 100% = maximal ACh. activation, % at 3 µM. 0.4% of 360,000 active;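 active means activation above its plate's cutoff, the mean activation of sample wells plus 3 SD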
CHRM5 PAM – CHRM5 positive allosteric modulation | P08912 | 0.3% of 360,000 active | CHO-K1 hM5, Fluo-8 calcium, ACh EC20 PAM; 0% = ACh EC20, 100% = ACh EC100 | activation, % at 3 µM;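 active means activation above the run cutoff, the mean activation of all test compounds plus 3 SD, cut at about 18% in these data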
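Measured by: Fluo-8 calcium fluorescence; material: human M5 receptor in CHO-K1 cells; schedule: Post-acetylcholine fluorescence recording 140 s; benchmarks: low control EC20 acetylcholine (0%), high control EC100 acetylcholine (100%); read-out: Max/basal fluorescence ratio as % of EC20–EC100 ACh window; compound: single dose, 3 µM nominal final test concentration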
The depositor's hits bear a star.

SMILES | M4 antag | M5 antag | M5 ag | CHRM4 agonist | M4 PAM | CHRM5 PAM
CC(C)(C)C(O)(CC#CCN1CCCC1)c1ccccc1 (stereo unspecified) | 22 | 34* | -13 | 1 | -22 | -33
O=C(CN1CCCCC1)NC(=O)NC1CCCCC1 | 12 | 55* | -5 | 1 | 0 | -17
O=C(NC1CCCC1)N[C@@H]1C=C[C@@H](CC(=O)N2CCOCC2)O[C@@H]1CO | 3 | -6 | 0 | 1 | 12 | 4
CCN(C(=O)CSc1cccc[n+]1[O-])C1CCCCC1 | 15 | 5 | 2 | 0 | 3 | 0
CCN1CCN(c2ccc(NC(=O)c3ccc(Cl)c(S(=O)(=O)N4CCCC4)c3)cc2)CC1 | 48* | 56* | -8 | 8 | -13 | -37
Cc1ccc(CNc2ncnc3ccc(-c4ccc(CO)o4)cc23)o1 | 3 | 16 | -2 | 2 | -3 | -9
CC(C)(C)c1ccc(CC(=O)N2CCC2(C)C(=O)NS(=O)(=O)c2ccccc2)cc1 (stereo unspecified) | 11 | 6 | 1 | 0 | -6 | 0
O=C([C@H]1O[C@@H](n2ccc(=O)[nH]c2=O)[C@H](O)[C@@H]1O)N1CCC(F)(F)CC1 | -7 | 8 | 2 | 2 | 3 | 5
Cc1ccc(CCNC(=O)c2cc(-c3ccncc3)nc3ccc(S(=O)(=O)N4CCOCC4)cc23)cc1 | 3 | 6 | -5 | 1 | 2 | -1
COc1ccc(NC(=O)COC(=O)C2CCCCC2)c([N+](=O)[O-])c1 | 8 | 4 | -1 | 1 | 6 | -3
CS(=O)(=O)N(CC(=O)Nc1ccccc1C(=O)NCc1ccccc1)c1ccc2c(c1)OCCO2 | 10 | -6 | 10 | 7 | -18 | -9
Cc1cc(-c2ccccc2)[nH]c(=O)c1S(=O)(=O)c1ccccc1 | -3 | 4 | -4 | 3 | 2 | 21*
C=CCn1c(=O)c(C(=O)Nc2ccccc2O)c(O)c2ccccc21 | 4 | -2 | -10 | 0 | -5 | -4
Cc1nn(Cc2ccc(Cl)c(Cl)c2)c(C)c1NC(=O)c1cn(-c2ccccc2)nc1-c1ccccc1 | 11 | 4 | -2 | 2 | 13 | 25*
NC(=O)c1ccsc1NC(=O)COC(=O)Cc1ccccc1Cl | 22 | 24 | 10 | 25 | -9 | -29
Cc1c(C(=O)N2CCN(c3ccccn3)CC2)oc2c1C(=O)CC(C)(C)C2 | -7 | 3 | 2 | 18 | -7 | -10
COc1cc(C(O)c2nc(-c3ccc(N(C)C)cc3)cs2)ccc1F (stereo unspecified) | 9 | 5 | 8 | 41* | -12 | -11
CCN(CC)CCOC(=O)c1ccc(Cl)cc1 | -5 | -13 | -14 | 1 | 5 | 3
CCc1nc2ccc(C(=O)N3CCN(c4ccc([N+](=O)[O-])cc4)CC3)cc2nc1CC | 0 | 1 | -10 | 2 | -6 | -4
CCC(c1ccccc1)c1noc(CCN(CC)CC)n1 (stereo unspecified) | 59* | 59* | -3 | 1 | -14 | -19
Cc1ccc(S(=O)(=O)N2CCC(N3CCN(C)CC3)CC2)cc1Cl | 28* | 25 | -8 | -1 | -20 | -13
CCN(CC)CCN(Cc1cc2cccc(C)c2[nH]c1=O)C(=S)Nc1ccccc1 | 4 | 58* | 63* | 1 | -9 | -31
Nc1ccc(S(=O)(=O)Nc2ccc(C(=O)c3ccccc3)cc2)cc1 | -3 | 17 | 0 | 5 | -5 | -12
COCCNc1nc(N2CCCCC2)c2cnn(C)c2n1 | 3 | -26 | -2 | 1 | 0 | 18*
O=C(Cn1c(=O)c2cccn2c2cccnc21)N1CCN(c2ccccc2F)CC1 | -9 | 26 | 1 | 8 | 1 | 25*
SMILES | M4 antag | M5 antag | M5 ag | CHRM4 agonist | M4 PAM | CHRM5 PAM
C(=C\c1ccccc1)/CN1CCN(C(c2cccs2)c2nnnn2C2CCCC2)CC1 (stereo unspecified) | 4 | 31* | -8 | -1 | -11 | -22
CCCn1nc(C(=O)OCC(=O)c2ccccc2)c2ccccc2c1=O | -5 | 7 | -2 | 1 | -5 | -5
O=C1CC(N2CCN(C/C=C/c3ccccc3)CC2)C(=O)N1Cc1cccs1 (stereo unspecified) | 34* | 39* | -10 | 3 | -24 | -33
COC(=O)c1cnn(-c2ccccc2)c1/C=N/NC(=S)Nc1ccccc1 | -8 | -2 | 0 | 0 | 1 | 7
Cc1sc2ncn3c(C)nnc3c2c1C | 0 | -1 | -1 | 0 | 19* | 4
O=C(Nc1ncc(Cc2ccc(SC(F)F)cc2)s1)c1ccc(OC(F)F)cc1 | 7 | 15 | 2 | 3 | 21* | -3
COc1ccc(C(=O)Nc2cccc(S(=O)(=O)NC3=NCCC3)c2)cc1OC | 0 | -3 | 1 | 1 | 0 | 6
Cc1cccc(S(=O)Cc2ccc(C(=O)N3CCN(C(=O)c4ccco4)CC3)o2)c1 (stereo unspecified) | -17 | -8 | 3 | 4 | 1 | 22*
COc1ccccc1CNC(=O)COC(=O)C1CCN(S(=O)(=O)c2ccccc2)CC1 | 5 | 1 | -1 | 5 | -1 | -1
CCOC(=O)c1c(NC(=O)CSc2nnc(-c3ccco3)o2)sc(C)c1C | 0 | 2 | -2 | 1 | 36* | 0
COc1ccc(/C=C\C(=O)O[C@@H]2C(O)C(O[C@@H]3OC(C)[C@H](O[C@@H]4OCC(O[C@H]5O[C@H](CO)[C@@H](O)C(O)C5O)C(O)C4O)C(O)C3O)[C@H](OC(=O)[C@]34CCC(C)(C)C[C@@H]3C3=CCC5[C@@]6(C)CC(O)C(O[C@@H]7OC(CO)C(O)[C@H](O)[C@H]7O)[C@@](C)(C(=O)O)C6CC[C@@]5(C)[C@]3(CO)CC4)O[C@H]2C)cc1 (stereo partly specified) | 79* | 48* | 50* | 147* | -14 | -27
O=C(Nc1ccc(N2CCOCC2)cc1)Nc1ccc(Cl)c(Cl)c1 | 48* | 39* | 15 | 43* | -18 | -24
CCN(CC)CCCNc1nc2cc(OC)c(OC)cc2c2nc(-c3cccnc3)nn12 | 10 | -3 | -4 | 0 | -4 | -6
CCOC(=O)c1sc2nc(CSc3ccccc3)nc(NCCN(C)C)c2c1C | -4 | 6 | -3 | 4 | -9 | 1
Cc1cccc(C=NOCCc2ccccc2)n1 | -2 | 0 | 3 | 0 | 12 | 3
CCOC(=O)/C(C#N)=C/C=C1\C=Cc2ccccc2N1CC | -1 | 1 | 2 | 3 | -3 | -8
CCC1Oc2ccccc2N(CC(=O)NCC2CCCO2)C1=O (stereo unspecified) | -4 | 6 | 0 | 2 | 7 | 5
CCCc1cc(=O)oc2cc(C)cc(OC(C)C(=O)NCc3ccncc3)c12 (stereo unspecified) | 0 | -8 | 2 | 0 | 5 | -3
CC(C)C[C@H]1CN(CCCC[C@H]2CNC(=O)C(=O)N2CC2CCCCC2)C(=O)C(=O)N1Cc1ccccc1 | 5 | 11 | -6 | 0 | 1 | -1
